Compound activity as filed in PubChem BioAssay.
CHRM4 PAM: human M4 muscarinic receptor positive allosteric modulators, primary screen, CHO-K1 cells, Fluo-8 calcium fluorescence. Muscarinic acetylcholine receptor M4 (Homo sapiens), P08173. CHO-K1 hM4/Gqi5, ACh EC20; 0% = ACh EC20, 100% = maximal ACh. activation, % at 3 µM. actives 0.4% (n = 360,000);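 active = activation above its plate's cutoff, the mean activation of sample wells plus 3 SD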
Target sequence (P08173 whole entry, looked up): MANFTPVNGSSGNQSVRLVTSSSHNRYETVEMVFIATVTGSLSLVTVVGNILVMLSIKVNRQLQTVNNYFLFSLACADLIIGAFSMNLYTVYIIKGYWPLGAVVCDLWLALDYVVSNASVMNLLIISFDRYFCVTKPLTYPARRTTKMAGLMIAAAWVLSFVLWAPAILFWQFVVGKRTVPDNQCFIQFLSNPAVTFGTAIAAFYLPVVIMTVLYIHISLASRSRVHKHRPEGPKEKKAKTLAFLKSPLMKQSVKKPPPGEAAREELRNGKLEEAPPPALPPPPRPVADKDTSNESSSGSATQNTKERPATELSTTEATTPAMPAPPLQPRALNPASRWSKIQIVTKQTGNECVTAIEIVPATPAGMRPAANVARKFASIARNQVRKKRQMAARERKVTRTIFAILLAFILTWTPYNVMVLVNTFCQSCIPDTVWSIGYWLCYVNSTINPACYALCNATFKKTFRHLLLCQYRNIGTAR
CHRM5 PAM: human M5 muscarinic receptor positive allosteric modulators, primary screen, CHO-K1 cells, Fluo-8 calcium fluorescence. Muscarinic acetylcholine receptor M5 (Homo sapiens), P08912. CHO-K1 hM5, ACh EC20 PAM; 0% = ACh EC20, 100% = ACh EC100. activation, % at 3 µM. actives 0.3% (n = 360,000). AID 624038, 2012;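 active = activation above the run cutoff, the mean activation of all test compounds plus 3 SD, cut at about 18% in these data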
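Probe or stimulus: acetylcholine, EC20 level; Assay system: human M5 receptor in CHO-K1 cells; Schedule: compound preincubation 140 s before EC20 acetylcholine addition; Technique: intracellular calcium via Fluo-8 fluorescence; Dosing: single-point, 3 µM nominal; Read-out basis: percent activation from peak-over-basal fluorescence ratio, scaled EC20-to-EC100 acetylcholine; Repeats: one well per compound, no replicates.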
CHRM4 agonist: human M4 muscarinic receptor agonists, primary screen, CHO-K1 cells, Fluo-8 calcium fluorescence | CHO-K1 hM4/Gqi5; vehicle 0%, full acetylcholine response 100% | AID 624127, 2012 | actives 0.14% (n = 360,000) | activation, % at 3 µM | Muscarinic acetylcholine receptor M4 (Homo sapiens), P08173;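 active = activation above the run mean over all test wells plus 3 SD, cut at about 32% in these data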;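 note: peak over basal fluorescence ratio per well then scaled between controls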
CHRM4 antagonist: human M4 muscarinic receptor antagonists, primary screen, CHO cells, Fluo-8 calcium fluorescence; Muscarinic acetylcholine receptor M4 (Homo sapiens), P08173; CHO-hM4 cells, ACh EC80; inhibition, % at 3 µM; actives 0.73% (n = 360,000); AID 624125, 2012;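 active = inhibition above its plate's cutoff, the mean inhibition of sample wells plus 3 SD, cut at about 27% in these data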
M5 antag: human M5 muscarinic receptor antagonists, primary screen, CHO cells, Fluo-8 calcium fluorescence. Muscarinic acetylcholine receptor M5 (Homo sapiens), P08912. CHO-hM5 cells, ACh EC80. inhibition, % at 3 µM. actives 0.59% (n = 360,000);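 active = inhibition above a per-plate cutoff, the mean of that plate's test compounds plus 3 SD, cut at about 27% in these data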
CHRM5 agonist: human M5 muscarinic receptor agonists, primary screen, CHO-K1 cells, Fluo-8 calcium fluorescence | CHO-K1 hM5 cells; 0% DMSO wells, 100% maximal acetylcholine response | actives 0.19% (n = 360,000) | activation, % at 3 µM;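 active = activation above the run's mean over test compounds plus 3 SD, cut at about 23% in these data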;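 note: signal is peak over basal fluorescence ratio across the kinetic read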
Hits are given with their value; - = inactive. An excerpt weighted towards active compounds, which were near 1.8% of everything screened.

SMILES	CHRM4 PAM	CHRM5 PAM	CHRM4 agonist	CHRM4 antagonist	M5 antag	CHRM5 agonist
OC(CC#CCN1CCCCC1)(c1ccccc1)c1ccccc1	-	-	-	44.3	-	-
CC[n+]1c(/C=C2\Sc3ccccc3N2C)ccc2cccc(C)c21	-	-	-	-	38	-
N#CC(OC(=O)c1ccccc1)c1cccc([N+](=O)[O-])c1 (stereo unspecified)	-	-	-	-	-	-
COc1ccc(NC(=O)COc2ccccc2C(=O)NCC(c2ccccc2)N(C)C)cc1Cl (stereo unspecified)	-	-	-	-	57	-
CN1CCN(CCn2c(=S)[nH]c3ccccc3c2=O)CC1	-	-	-	-	33	-
Cc1ccc(C(=O)Nc2ccccc2N2CCOCC2)cc1S(=O)(=O)N1CCOCC1	-	-	-	-	-	-
COCCOC(=O)c1c(NC(=O)COC(=O)Cc2cccc(OC)c2)sc(C(N)=O)c1C	-	-	-	-	-	-
c1ccc(CNc2nc(NCCOc3ccccc3)c3sccc3n2)cc1	-	-	58	54	35	-
O=C1C(Nc2ccc(O)cc2)=C/C(=N/S(=O)(=O)c2cccs2)c2ccccc21	-	-	-	-	35	-
CC(C)(C)C(=O)N1CCN(C(c2ccccc2)c2ccccc2)CC1	-	-	-	-	-	-
CN(Cc1cnn(C)c1)C(=O)CC1C(=O)NCCN1Cc1cccc(Oc2ccccc2)c1 (stereo unspecified)	-	-	-	-	32	-
COCCCNc1c2c3c(cccc3[nH]c1=O)C(=O)c1ccccc1-2	-	-	305	53	41	94
Cc1cccc(Nc2nnc(SCC(=O)Nc3cccnc3Cl)s2)c1	-	-	-	-	-	-
O=P(OC1CCCCC1)(OC1CCCCC1)C(Nc1ccccc1)c1cccnc1 (stereo unspecified)	-	-	-	-	31	-
Cc1csc2c(N3CCN(C(=S)Nc4ccc(F)cc4F)CC3)ncnc12	-	-	-	-	29	-
COC(=O)CSc1nc(-c2cccs2)ccc1C#N	-	-	-	73.5	-	-
CCN(CC)CCNC(=O)c1ccc(NC(=O)c2cccc(S(=O)(=O)N(C)C3CCCCC3)c2)cc1	-	-	-	98.2	97.9	-
O=c1[nH]c(=O)n(-c2cc(Br)c(O)c(Br)c2)cc1Br	-	-	-	-	-	-
CC1(Oc2ccccc2-c2ccno2)CCN(Cc2csc3ccccc23)C1 (stereo unspecified)	-	-	-	33	-	-
Nc1nonc1N/N=C\c1ccccc1	-	-	-	27.1	-	-
COc1cc(/C=C2/NC(=O)NC2=O)cc(Br)c1OCc1ccc(C(=O)O)cc1	-	-	-	-	-	-
Cc1cc(N/N=C/c2ccc(O)cc2O)nc(-c2ccccc2O)n1	-	-	-	29.9	-	-
CCC(C)c1ccccc1N1CC(C(=O)NCCc2ccc(OC)c(OC)c2)CC1=O (stereo unspecified)	-	-	-	-	-	-
COc1cccc(C2Nc3ccccc3C(=O)N2Cc2ccccc2)c1 (stereo unspecified)	-	28	-	-	28	-
CCC(C)(C)C1CCC2(CC1)NC(=O)N(CC(=O)NCCc1c[nH]c3ccccc13)C2=O (stereo unspecified)	-	-	-	-	-	-
SMILES	CHRM4 PAM	CHRM5 PAM	CHRM4 agonist	CHRM4 antagonist	M5 antag	CHRM5 agonist
O=C(Nc1cccc(S(=O)(=O)N2CCCCC2)c1)C1CCCN1S(=O)(=O)c1ccccc1F (stereo unspecified)	-	-	-	-	-	-
C1=C[C@H]2CCCN3CC[C@@H]([C@@H]2[C@]32CO2)[C@H]1CCOCc1ccccc1	-	-	-	-	-	-
CCCC(=O)Nc1ccc2c(c1)C(=O)N(C)C[C@@H](OC)[C@H](C)CN(Cc1ccc(-c3ccccn3)cc1)[C@@H](C)CO2	-	-	-	-	-	-
O=C1OC(N2C(=O)CC[C@H]2C(=O)Nc2ccc3c(c2)OCO3)c2ccccc21 (stereo partly specified)	-	-	-	-	-	-
C=CCN1C(=O)S/C(=C\c2ccc(N3CCOCC3)cc2C)C1=O	27.3	-	-	-	-	-
C=CC[C@@H](CC(=O)N(CCO)Cc1ccccc1)C(=O)N[C@H](COC(=O)[C@@H](CC=C)Cc1ccc(F)cc1)Cc1ccccc1	-	-	-	31.0	-	-
CCC[C@@H](CN1CCC[C@H]1CN1C(N)=NC[C@@H]1Cc1ccccc1)N1C[C@@H]([C@H](C)CC)N(CCCC2CCCC2)C1=N	-	-	-	41.5	-	-
O=C(Nc1ccc2c(c1)OCO2)Nc1ccc(Br)cn1	41	-	-	-	-	-
COc1ccc(-n2c(C)c(C(C)=O)c(C(C)=O)c2C)cc1OC	17.5	-	-	-	-	-
CC(C)(C)c1cc(CCC(=O)NNC(=S)NC(=O)c2ccccc2)cc(C(C)(C)C)c1O	-	-	37	-	-	-
COc1ccccc1Oc1ncnc2c1cnn2-c1ccccc1	-	-	-	-	-	-
CC(O)[C@@H](NC(=O)C1CCC(CNC(=O)[C@H](Cc2ccccc2)NC(=O)OC(C)(C)C)CC1)C(=O)O (stereo partly specified)	16.3	-	-	-	-	-
CCCCc1nc2n[nH]c(N)c2c2c1CCCC2	-	22.3	-	-	-	-
CC(=O)Nc1ccc(NC(=O)CSc2ncc(C(=O)Nc3ccc(F)cc3)c(=O)n2C)cc1	18	-	-	-	-	-
Cc1ccccc1C(=O)NC1CC2CCCC(C1)N2CC(C)C (stereo unspecified)	-	-	-	27	-	-
Cn1cc(S(=O)(=O)N2CCCC2)cc1C(=O)NCCc1ccccc1	-	-	-	-	-	-
Cc1cccc(C(C(=O)NC2CCCC2)N(C(=O)c2csnn2)C2CCCC2)c1 (stereo unspecified)	-	-	-	-	-	-
Cc1ccc(O)c(NC(=O)c2cc(-c3ccccc3Cl)on2)c1	-	-	-	-	27.6	-
COC(=O)c1ccc(CN2CCC(Oc3cccc(C(=O)N4CCCC4)c3)CC2)cc1	-	-	-	95	80	-
Cc1cc(F)ccc1C(O)c1ncc(-c2cccc3ccccc23)[nH]1 (stereo unspecified)	-	-	-	-	-	-
COc1ccc(CN2CCC[C@]3(N[C@H](c4ccc(C)cc4)[C@@H]4C(=O)N(C)C(=O)[C@@H]43)C2=O)cc1	-	-	-	-	-	-
Cc1ccc(F)cc1NC(=O)CCc1c(C)[nH]c(=O)c(C#N)c1C	-	-	-	-	-	-
